Test results as given in PubChem BioAssay.
Inconclusive results are not listed.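 Rule for the calls, unless noted: active = inhibition over a set limit, the all-compound mean plus 3 SD, in both replicate runs; inconclusive = over that limit in just one replicate run; inactive = at or under that limit in both runs.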

Legend:
[1] = OD615 S. cerevisiae growth inhibition, permissive medium, pilot counter-assay, permissive growth control for S. cerevisiae lifespan shortening project (AID 705;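 active = growth inhibition above 25% in both replicates, a cutoff set 3 SD above the mean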); details: OD615, 24 h, at 10 µM, hits give high values
Procedure, shortened: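 System – S. cerevisiae with engineered DeaD lifespan system · Buffer or medium – SC raffinose/galactose permissive medium · Schedule – cells pre-grown 4 h, then 24 h compound exposure, 30 °C humidified · Technique – culture turbidity as optical density at 615 nm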

[2] = Restrictive medium S. cerevisiae growth inhibition, OD615, pilot screen of yeast lifespan reduction project, restrictive growth control (AID 706;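 active = growth inhibition above a set limit, 3 SD over mean compound inhibition, in both replicates, cut at about 43% in these data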;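 note: modified DeaD lifespan yeast strain shifted to restrictive glucose medium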); details: OD615, 48 h, at 10 µM, hits give high values
Procedure, shortened: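 Material: engineered S. cerevisiae DeaD strain / Medium: glucose-based CSMM-D restrictive medium / Compound: single dose of 10 µM compound final, 0.25% DMSO / Timing: 4 h pre-incubation, 48 h exposure at 30 °C / Technique: OD615 absorbance reading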

[3] = viability gain of MRP-1-high H69AR cells under doxorubicin, pilot screen, MRP-1 activator project, CellTiter-Glo, duplicate (AID 807;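 active = viability increase at or above a cutoff of the median across tested compounds plus 3 SD, cut at about 8.5% in these data, passing the limit was not always enough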;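 note: compound pretreatment 18-22 h then 72 h combined with doxorubicin; 0% = doxorubicin alone and 100% = vehicle without doxorubicin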); details: H69AR viability with doxorubicin, CellTiter-Glo luminescence; at 10 µM; hits give high values
[4] = growth suppression of beta-catenin knockout HCT116, pilot screen, human colon tumor cells (AID 823;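 active = cell viability at or below a set limit in both duplicate runs, the limit being the all-compound median minus 4 SD, cut at about 23% in these data, passing the limit was not always enough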;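 note: 0% = wells killed by 20 µM Hyamine and 100% = untreated DMSO cell wells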); details: CellTiter-Glo, 60 h, at 10 µM, hits give low values
[5] = growth suppression of PTEN-deleted HCT116, pilot screen, cell-based, HCT116 clonal line, CellTiter-Glo (AID 824;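 active = viability at or below 27.92% in each of two runs, the all-compound median minus 4 SD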;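 note: 0% = 20 µM Hyamine control and 100% = vehicle cell control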); details: 60 h, at 10 µM, hits give low values
[6] = inhibitors of the yeast RAM network, pilot screen, dse1pr::URA3 reporter, 5-FOA selection (AID 869);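 note: 0% = DMSO wells with no growth and 100% = 10 µM 1-NA-PP1 with full growth; RAM network block rescues cells from 5-FOA so hits raise OD615 growth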; details: S. cerevisiae dse1pr::URA3 5-FOA growth, OD615, 2 d; at 10 µM; hits give high values; strain carries analog-sensitive mutant Cbk1 kinase
[7] = RAM signaling pathway blockade in yeast – S. cerevisiae, Pdr1DBD-CYC8 efflux-inhibited sensitized strain, primary screen (AID 1298;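 active = RAM network inhibition above 8.4% in each of two replicates, 3 SD over the compound average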;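 note: 0% = DMSO untreated cells without growth and 100% = 10 µM 1-NA-PP1 full growth; higher means more yeast growth rescued from 5-FOA killing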); details: S. cerevisiae cbk1-as DSE1-URA3 strain, 5-FOA growth OD615, 2 d; at 50 µM; hits give high values

Cc1c(N=Cc2ccco2)c(=O)n(-c2ccccc2)n1C
inactive: growth inhibition [1] -11.1% | growth inhibition [2] -8.96% | viability increase [3] -1.15% | viability [4] 93.8% | viability [5] 96.7% | inhibition [6] 1.39% | RAM network inhibition [7] 0.89%

Cn1c(C(=O)NCCc2c[nH]c3ccccc23)cc2sccc21
inactive: growth inhibition [1] -2.17% | growth inhibition [2] 12.7% | viability increase [3] -4.58% | viability [4] 95% | viability [5] 88% | inhibition [6] 1.56% | RAM network inhibition [7] 2%

CSc1ncccc1C(=O)OCC(=O)c1cc2ccccc2o1
inactive: growth inhibition [1] -12.5% | growth inhibition [2] -20.7% | viability increase [3] 0.25% | viability [4] 85% | viability [5] 93.7% | inhibition [6] 3.42% | RAM network inhibition [7] 4.75%

Cn1c(=O)c2c(nc(SCCN3CCOCC3)n2Cc2ccccc2Cl)n(C)c1=O
inactive: growth inhibition [1] -14.9% | growth inhibition [2] 1.19% | viability increase [3] -5.35% | viability [4] 91.8% | viability [5] 94.9% | inhibition [6] 0.27% | RAM network inhibition [7] 5%

Cn1c(=O)c2c(nc(CN3CCOCC3)n2CCCO)n(C)c1=O
inactive: growth inhibition [1] -5.86% | growth inhibition [2] -3.44% | viability increase [3] -0.74% | viability [4] 102% | viability [5] 101% | inhibition [6] 1.76% | RAM network inhibition [7] 6.48%

CC(C)NC(=O)c1ccc(CS(=O)(=O)c2ccc(Br)cc2)o1
inactive: growth inhibition [1] 4.63% | growth inhibition [2] 3.97% | viability increase [3] -1.73% | viability [4] 87.1% | viability [5] 95.1% | inhibition [6] 1.95% | RAM network inhibition [7] 4.82%

FC(F)(F)c1cccc(-c2ccc(-c3csnn3)o2)c1
inactive: growth inhibition [1] -0.85% | growth inhibition [2] 6.13% | viability increase [3] -0.47% | viability [4] 82.2% | viability [5] 83.6% | inhibition [6] 1.4% | RAM network inhibition [7] 9.48%

COc1ccc(CN(C)C2CCCCC2)cc1
inactive: growth inhibition [1] -16.4% | growth inhibition [2] -4.68% | viability increase [3] 0.58% | viability [4] 95.9% | viability [5] 99% | inhibition [6] 1.12% | RAM network inhibition [7] 4.95%

Cn1c(=O)c2c(nc(OCc3ccccc3)n2C)n(C)c1=O
inactive: growth inhibition [1] -2.8% | growth inhibition [2] -0.39% | viability increase [3] 3.09% | viability [4] 100% | viability [5] 98.3% | inhibition [6] -0.115% | RAM network inhibition [7] 0.26%

CCCCN=C(C)C1=C(O)CSC1=O
inactive: growth inhibition [1] -1.78% | growth inhibition [2] 4.99% | viability increase [3] -1.7% | viability [4] 104% | viability [5] 99.7% | inhibition [6] 2% | RAM network inhibition [7] 3.8%

O=C(CN1CCN(c2ccccc2F)CC1)c1ccc2cc[nH]c2c1
inactive: growth inhibition [1] -12.6% | growth inhibition [2] -6.94% | viability increase [3] -4.1% | viability [4] 100% | viability [5] 84.7% | inhibition [6] 2.02% | RAM network inhibition [7] 0.99%

O=C(C1CCCN1S(=O)(=O)c1cccc2cccnc12)N1CCc2ccccc2C1 (stereo unspecified)
inactive: growth inhibition [1] -8.21% | growth inhibition [2] -13.1% | viability increase [3] -1.96% | viability [4] 92.3% | viability [5] 86.7% | inhibition [6] 0.745% | RAM network inhibition [7] 0.84%

CC1=Nc2ccc(C)cc2N(Cc2ccccc2)C(=O)C1
inactive: growth inhibition [1] -10.2% | growth inhibition [2] -5.19% | viability increase [3] 0.47% | viability [4] 101% | viability [5] 93.8% | inhibition [6] 0.545% | RAM network inhibition [7] 2.83%

Cc1noc(C)c1S(=O)(=O)N(CC(=O)NCc1ccc2c(c1)OCO2)c1ccc(C(C)C)cc1
inactive: growth inhibition [1] -13.7% | growth inhibition [2] -8.46% | viability increase [3] -2.92% | viability [4] 82.7% | viability [5] 76.2% | inhibition [6] -0.54% | RAM network inhibition [7] 6.57%

O=C(CCS(=O)(=O)c1cccc2nonc12)N1CCOCC1
inactive: growth inhibition [1] -6.54% | growth inhibition [2] -14.3% | viability increase [3] -2.16% | viability [4] 88% | viability [5] 100% | inhibition [6] 2.56% | RAM network inhibition [7] 2.65%

CCOC(=O)N1CCN(C(=O)Cn2ncc3ccccc32)CC1
inactive: growth inhibition [1] -14.3% | growth inhibition [2] -4.71% | viability increase [3] -1.62% | viability [4] 105% | viability [5] 89.4% | inhibition [6] 3.38% | RAM network inhibition [7] 2.51%

Cc1ccc(NC(=O)CSc2nnc(Cc3cccn3C)n2-c2ccc(F)cc2)c(C)c1
inactive: growth inhibition [1] 4.68% | growth inhibition [2] 8.61% | viability increase [3] -3.99% | viability [4] 93.2% | viability [5] 81.2% | inhibition [6] 2.25% | RAM network inhibition [7] 2.03%

CCOC(=O)C1=C(C)NC(C)=C(C(=O)OCC)C1C(=O)O
inactive: growth inhibition [1] -3.05% | growth inhibition [2] -4.22% | viability increase [3] -3.51% | viability [4] 93.5% | viability [5] 90% | inhibition [6] 0.265% | RAM network inhibition [7] 1.53%

Cc1ccccc1NC(=O)c1ocnc1C
inactive: growth inhibition [1] -1.01% | growth inhibition [2] -8.43% | viability increase [3] -1.48% | viability [4] 101% | viability [5] 92.3% | inhibition [6] 0.18% | RAM network inhibition [7] 4.25%

O=C(NC(O)C(=O)c1ccccc1)c1cccs1 (stereo unspecified)
inactive: growth inhibition [1] 5.04% | growth inhibition [2] -5.63% | viability increase [3] -3.2% | viability [4] 95.4% | viability [5] 101% | inhibition [6] 1.66% | RAM network inhibition [7] 2.71%

Cc1cc2cc(CCNC(=O)c3c(-c4ccccc4Cl)noc3C)c(=O)[nH]c2cc1C
inactive: growth inhibition [1] -14.1% | growth inhibition [2] -2.13% | viability increase [3] -3.71% | viability [4] 94.9% | viability [5] 94.7% | inhibition [6] 1.85% | RAM network inhibition [7] 3.43%

COc1ccc(N2CCN(CCCNS(=O)(=O)c3ccc4c(c3)oc(=O)n4C)CC2)cc1
inactive: growth inhibition [1] -8.8% | growth inhibition [2] 2.4% | viability increase [3] 0.06% | viability [4] 94.3% | viability [5] 97.4% | inhibition [6] 1.25% | RAM network inhibition [7] 6.05%

Cn1c(CNC(=O)C(C)(C)C)nc2ccccc21
inactive: growth inhibition [1] -11.4% | growth inhibition [2] -0.87% | viability increase [3] -3.97% | viability [4] 101% | viability [5] 93.1% | inhibition [6] 1.8% | RAM network inhibition [7] 2.73%

CN(CC(=O)N1CC=C(c2ccccc2)CC1)S(=O)(=O)c1ccc2c(c1)c(=O)n(C)c(=O)n2C
inactive: growth inhibition [1] -1.64% | growth inhibition [2] -12.2% | viability increase [3] -3.46% | viability [4] 94.1% | viability [5] 80.3% | inhibition [6] 0.26% | RAM network inhibition [7] 5.04%

Cc1cc(N2CCN(C(=O)c3ccco3)CC2)n2nc(C)nc2n1
inactive: growth inhibition [1] -6.63% | growth inhibition [2] 5.6% | viability increase [3] -3.61% | viability [4] 95.5% | viability [5] 98.2% | inhibition [6] 0.95% | RAM network inhibition [7] -0.63%

Cc1cccc(-c2nc(CS(=O)CC(=O)NCC3CCCO3)c(C)o2)c1 (stereo unspecified)
inactive: growth inhibition [1] 4.35% | growth inhibition [2] 17.3% | viability increase [3] -2.27% | viability [4] 105% | viability [5] 96.3% | inhibition [6] 0.725% | RAM network inhibition [7] 2.14%

Cc1cccc(NC(=O)CSc2nnc(-c3ccccc3)n2N)c1
inactive: growth inhibition [1] -0.87% | growth inhibition [2] 0.675% | viability increase [3] -1.81% | viability [4] 100% | viability [5] 98.9% | inhibition [6] 1.93% | RAM network inhibition [7] 4.31%

CSCCC(/C(O)=C(\C#N)c1nc2ccccc2[nH]1)N1C(=O)c2ccccc2C1=O (stereo unspecified)
inactive: growth inhibition [1] -14.1% | growth inhibition [2] -11.8% | viability increase [3] 0% | viability [4] 89.8% | viability [5] 90.8% | inhibition [6] 2.82% | RAM network inhibition [7] 7.67%

O=C(Cn1c(N2CCN(c3ccccc3)CC2)nc2ccccc21)c1ccccc1
inactive: growth inhibition [1] -10.3% | growth inhibition [2] -9.96% | viability increase [3] -3.76% | viability [4] 84.3% | viability [5] 93.6% | inhibition [6] 2.6% | RAM network inhibition [7] 4.62%

N#Cc1nc(-c2ccccc2F)oc1NC1CCCCC1
inactive: growth inhibition [1] -18.3% | growth inhibition [2] -17.6% | viability increase [3] -2.53% | viability [4] 87.7% | viability [5] 87.6% | inhibition [6] 0.64% | RAM network inhibition [7] 6%

CC(Oc1ccc(Cl)cc1Cl)C(=O)NCCCN(C)C (stereo unspecified)
inactive: growth inhibition [1] -0.77% | growth inhibition [2] 4.78% | viability increase [3] -2.25% | viability [4] 99.6% | viability [5] 100% | inhibition [6] 1.79% | RAM network inhibition [7] 0.78%

CCc1c(C(C)O)oc2ccc3c(C)cc(=O)oc3c12 (stereo unspecified)
inactive: growth inhibition [1] -9.42% | growth inhibition [2] 2.23% | viability increase [3] -3.86% | viability [4] 84.3% | viability [5] 82.2% | inhibition [6] 1.06% | RAM network inhibition [7] 6.56%

CCOc1ccc(-n2c(SCC(=O)NCc3ccco3)nc3c([nH]c4ccccc43)c2=O)cc1
inactive: growth inhibition [1] -2.76% | growth inhibition [2] -7.4% | viability increase [3] -3.17% | viability [4] 68.5% | viability [5] 64.1% | inhibition [6] 1.14% | RAM network inhibition [7] 7.07%
